Test results: ChEMBL document CHEMBL1141427, “Antifungal amides from Piper scutifolium and Piper hoffmanseggianum” (2007)

What was measured:
[1] = tested on: Cladosporium sphaerospermum; assay: Antifungal activity against Cladosporium sphaerospermum after 72 hrs; assay type: functional
Summary of the method: (§1)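 TLC bioautography: compounds applied to TLC plates, sprayed with a fungal spore suspension in glucose and salt solution, incubated 72 h in darkness in a moistened chamber at 25 °C. Clear inhibition zones against a dark background read as the minimum amount (µg) inhibiting growth on the plate. Strains: C. cladosporioides SPC 140, C. sphaerospermum SPC 491. Nystatin and miconazole positive controls; ampicillin and chloramphenicol negative controls.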

[2] = tested on: Cladosporium cladosporioides; assay: Antifungal activity against Cladosporium cladosporioides after 72 hrs; assay type: functional; summary of the method: as §1

Compound | MIC [1] [µg] | MIC [2] [µg]
COc1ccc(C/C=C/C=C/C(=O)NCC(C)C)cc1 [PIPEROVATINE] | 1 | 1
CC(C)CNC(=O)/C=C/C=C\c1ccc2c(c1)OCO2 [SCUTIFOLAMIDE A] | 5 | 5
CC(=O)OC(C)(C)CNC(=O)/C=C/C=C/c1ccc2c(c1)OCO2 [CORCOVADINE] | 1 | 1
COc1c(OC)c(OC)c2c3c(cc4ccccc42)NC(=O)c13 [PIPEROLACTAM C] | 50 | 5
CC(C)CNC(=O)/C=C/C=C/c1ccc2c(c1)OCO2 [PIPERLONGUMININE] | 1 | 1
NYSTATIN | 1 | 1
Clc1ccc(COC(Cn2ccnc2)c2ccc(Cl)cc2Cl)c(Cl)c1 (stereo not drawn) [MICONAZOLE] | 1 | 1
CC(=O)OC(C)(C)CNC(=O)/C=C\C=C/c1ccc2c(c1)OCO2 [ISOCORCOVADINE] | 1 | 2.5
CC(C)CNC(=O)/C=C\C=C/c1ccc2c(c1)OCO2 [ISOPIPERLONGUMININE] | 0.25 | 0.25
